Tests used:
Format in all cases: functional
[1] = Growth inhibition of human SKOV3 cells assessed as cell growth at 10^-4 M incubated for 48 hrs by sulforhodamine B assay; conditions: SK-OV-3, 48 h, read-out: Activity
[2] = Growth inhibition of human COLO205 cells assessed as cell growth at 10^-8 M incubated for 48 hrs by sulforhodamine B assay; conditions: COLO 205, 48 h, read-out: Activity
In short: (§1)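 Cells seeded at 5,000–40,000/well according to doubling time and preincubated 24 h at 37 °C, 5% CO2. Time-zero plates were TCA-fixed. DMSO concentrate was diluted in medium with 50 µg/ml gentamicin to give five concentrations (10-fold or ½ log steps), then exposed 48 h. Cells were TCA-fixed, stained with 0.4% SRB and read at 515 nm. Percent growth was taken against time-zero and control; GI50, TGI and LC50 derived.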

ACHN = test: Growth inhibition of human ACHN cells assessed as cell growth at 10^-7 M incubated for 48 hrs by sulforhodamine B assay; conditions: read-out: Activity
In short: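 Five-dose assay: five concentrations from 10-fold or ½-log serial dilutions. Cells are plated at 5,000–40,000 per well according to doubling time, grown 24 h, then exposed 48 h at 37 °C, 5% CO₂. Fixed with cold 50% TCA (final addition) for 60 min at 4 °C and stained with 0.4% SRB in 1% acetic acid. Bound dye is solubilized in 10 mM Tris base and read at 515 nm. GI₅₀ is where [(Ti−Tz)/(C−Tz)]×100 = 50, with a time-zero plate as Tz.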

SK-MEL-5 = test: Growth inhibition of human SK-MEL-5 cells assessed as cell growth at 10 uM incubated for 48 hrs by sulforhodamine B assay; conditions: SK-MEL-5, 48 h, read-out: Activity
[3] = Growth inhibition of human HL-60(TB) cells assessed as cell growth at 10 uM incubated for 48 hrs by sulforhodamine B assay; conditions: HL-60, 48 h, read-out: Activity
T47D = test: Growth inhibition of human T47D cells assessed as cell growth at 10^-6 M incubated for 48 hrs by sulforhodamine B assay; conditions: read-out: Activity
KM12 = test: Growth inhibition of human KM12 cells assessed as cell growth at 10^-6 M incubated for 48 hrs by sulforhodamine B assay; conditions: KM12, 48 h, read-out: Activity
[4] = Growth inhibition of human SF268 cells assessed as cell growth at 10^-6 M incubated for 48 hrs by sulforhodamine B assay; conditions: SF-268, 48 h, read-out: Activity
[5] = Growth inhibition of human Caki1 cells assessed as cell growth at 10^-6 M incubated for 48 hrs by sulforhodamine B assay; conditions: CAKI-1, 48 h, read-out: Activity; in short: as §1
[6] = Growth inhibition of human LOXIMVI cells assessed as cell growth at 10^-4 M incubated for 48 hrs by sulforhodamine B assay; conditions: LOX IMVI, read-out: Activity
MCF7 = test: Growth inhibition of human MCF7 cells assessed as cell growth at 10^-5 M incubated for 48 hrs by sulforhodamine B assay; conditions: MCF7, 48 h, read-out: Activity
[7] = Growth inhibition of human DU145 cells assessed as cell growth at 10^-6 M incubated for 48 hrs by sulforhodamine B assay; conditions: DU-145, 48 h, read-out: Activity; in short: as §1
[8] = Growth inhibition of human OVCAR5 cells assessed as cell growth at 10^-7 M incubated for 48 hrs by sulforhodamine B assay; conditions: OVCAR-5, 48 h, read-out: Activity
[9] = Growth inhibition of human Caki1 cells assessed as cell growth at 10^-8 M incubated for 48 hrs by sulforhodamine B assay; conditions: CAKI-1, 48 h, read-out: Activity; in short: as §1
[10] = Growth inhibition of human DU145 cells assessed as cell growth at 10^-5 M incubated for 48 hrs by sulforhodamine B assay; conditions: DU-145, 48 h, read-out: Activity; in short: as §1
[11] = Growth inhibition of human colon cancer cells incubated for 48 hrs by sulforhodamine B assay; conditions: Cancer cell lines; for CC50: read-out: LC50 (the source's name)
[12] = Growth inhibition of human SNB75 cells assessed as cell growth at 10^-8 M incubated for 48 hrs by sulforhodamine B assay; conditions: SNB-75, 48 h, read-out: Activity
[13] = Growth inhibition of human HOP62 cells assessed as cell growth at 10^-6 M incubated for 48 hrs by sulforhodamine B assay; conditions: HOP-62, 48 h, read-out: Activity
[14] = Growth inhibition of human LOXIMVI cells assessed as cell growth at 10^-7 M incubated for 48 hrs by sulforhodamine B assay; conditions: LOX IMVI, read-out: Activity
[15] = Growth inhibition of human HCT116 cells assessed as cell growth at 10^-7 M incubated for 48 hrs by sulforhodamine B assay; conditions: HCT-116, 48 h, read-out: Activity; in short: as §1
[16] = Growth inhibition of human SF539 cells assessed as cell growth at 10^-6 M incubated for 48 hrs by sulforhodamine B assay; conditions: SF-539, 48 h, read-out: Activity
U-251 = test: Growth inhibition of human U251 cells assessed as cell growth at 10^-4 M incubated for 48 hrs by sulforhodamine B assay; conditions: U-251, 48 h, read-out: Activity
[17] = Growth inhibition of human PC3 cells assessed as cell growth at 10^-5 M incubated for 48 hrs by sulforhodamine B assay; conditions: PC-3, 48 h, read-out: Activity
NCI-H460 = test: Growth inhibition of human NCI-H460 cells assessed as cell growth at 10^-6 M incubated for 48 hrs by sulforhodamine B assay; conditions: NCI-H460, 48 h, read-out: Activity
NCI-H23 = test: Growth inhibition of human NCI-H23 cells incubated for 48 hrs by sulforhodamine B assay; conditions: NCI-H23, 48 h
In short: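 Cells were plated at 5,000–40,000 per well according to doubling time and preincubated 24 h at 37 °C in 5% CO2; time-zero plates were then TCA-fixed. Five concentrations (10-fold or ½-log dilutions, DMSO stock) were incubated 48 h. Cells were TCA-fixed, stained with 0.4% SRB and read at 515 nm. GI50 was taken where [(Ti−Tz)/(C−Tz)]×100 = 50.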

SN12C = test: Growth inhibition of human SN12C cells assessed as cell growth at 10^-4 M incubated for 48 hrs by sulforhodamine B assay; conditions: read-out: Activity
[18] = read-out: LC50 (the source's name)
[19] = read-out: pLC50 (the source's name) (converted)

Structure (SMILES)	growth at 100 µM [1]	growth at 0.01 µM [2]	growth at 0.1 µM (ACHN)	growth at 10 µM (SK-MEL-5)	growth at 10 µM [3]	growth at 1 µM (T47D)	growth at 1 µM (KM12)	growth at 1 µM [4]	growth at 1 µM [5]	growth at 100 µM [6]	growth at 10 µM (MCF7)	growth at 1 µM [7]	growth at 0.1 µM [8]	growth at 0.01 µM [9]	growth at 10 µM [10]	GI50 [11]	TGI [11]	CC50 [11]	growth at 0.01 µM [12]	growth at 1 µM [13]	other results
c1ccc(-c2nc(Nc3ccc(-c4nc5ccccc5[nH]4)cc3)nc(N3CCOCC3)n2)cc1	-100%	100%	92%	-95.4%	-32.7%	78%	85%	86%	68%	-45%	-57%	63%	99%	91%	-96%	0.99 µM	2.55 µM	6.53 µM	79%	89%	growth at 0.1 µM [14]: 96%; growth at 0.1 µM [15]: 100%; growth at 1 µM [16]: 74%; growth at 100 µM (U-251): -69%; growth at 10 µM [17]: -72%; growth at 1 µM (NCI-H460): 45%; GI50 (NCI-H23; read-out: GI50): 2.07 µM; CC50 (NCI-H23; [18]): 68.7 µM; TGI (NCI-H23; read-out: TGI): 4.78 µM; GI50 (NCI-H23; read-out: pGI50 (converted)): 2.09 µM; CC50 (NCI-H23; [19]): 69.2 µM; TGI (NCI-H23; read-out: pTGI (converted)): 4.79 µM; growth at 100 µM (SN12C): -59%
Fc1ccc(-c2nc(Nc3ccc(-c4nc5ccccc5[nH]4)cc3)nc(N3CCOCC3)n2)cc1	-49%	100%	95%	-90.7%	-46%	88%	86%	89%	87%	-49%	1%	98%	83%	94%	25%	2.15 µM	4.73 µM	7.9 µM	86%	90%	growth at 0.1 µM [14]: 95%; growth at 0.1 µM [15]: 94%; growth at 1 µM [16]: 80%; growth at 100 µM (U-251): -33%; growth at 10 µM [17]: -20%; growth at 1 µM (NCI-H460): 97%; GI50 (NCI-H23; read-out: GI50): 2.57 µM; CC50 (NCI-H23; [18]): > 100 µM; TGI (NCI-H23; read-out: TGI): 9.9 µM; GI50 (NCI-H23; read-out: pGI50 (converted)): 2.57 µM; CC50 (NCI-H23; [19]): > 100 µM; TGI (NCI-H23; read-out: pTGI (converted)): 10 µM; growth at 100 µM (SN12C): -21%
Clc1ccc(-c2nc(Nc3ccc(-c4nc5ccccc5[nH]4)cc3)nc(N3CCOCC3)n2)cc1	-50%	95%	99%	-97.6%	-81.4%	19%	14%	3%	76%	2%	-66%	26%	92%	89%	-93%	0.26 µM	0.69 µM	2.75 µM	83%	72%	growth at 0.1 µM [14]: 94%; growth at 0.1 µM [15]: 93%; growth at 1 µM [16]: 31%; growth at 100 µM (U-251): -44%; growth at 10 µM [17]: -89%; growth at 1 µM (NCI-H460): -45%; GI50 (NCI-H23; read-out: GI50): 1.7 µM; TGI (NCI-H23; read-out: TGI): 3.66 µM; GI50 (NCI-H23; read-out: pGI50 (converted)): 1.7 µM; TGI (NCI-H23; read-out: pTGI (converted)): 3.63 µM; growth at 100 µM (SN12C): -14%
c1ccc2[nH]c(-c3ccc(Nc4nc(N5CCCCC5)nc(N5CCOCC5)n4)cc3)nc2c1	-67%	99%	95%	-90.8%	-22.7%	90%	93%	96%	87%	-65%	-10%	96%	100%	90%	23%	2.43 µM	5.52 µM	30.2 µM	75%	90%	growth at 0.1 µM [14]: 95%; growth at 0.1 µM [15]: 94%; growth at 1 µM [16]: 89%; growth at 100 µM (U-251): -56%; growth at 10 µM [17]: -4%; growth at 1 µM (NCI-H460): 98%; GI50 (NCI-H23; read-out: GI50): 3.05 µM; CC50 (NCI-H23; [18]): > 100 µM; TGI (NCI-H23; read-out: TGI): 15.7 µM; GI50 (NCI-H23; read-out: pGI50 (converted)): 3.02 µM; CC50 (NCI-H23; [19]): > 100 µM; TGI (NCI-H23; read-out: pTGI (converted)): 15.8 µM; growth at 100 µM (SN12C): -12%

From ChEMBL document CHEMBL3808334, “Synthesis and in vitro evaluation of novel triazine analogues as anticancer agents and their interaction studies with bovine serum albumin” (Eur J Med Chem, 2016)
